Series [1] is described as follows: Toxicity in male Wistar rat assessed as ratio of liver to body weight at 400 mg/kg, po after 28 days (reference value: 3.142 +/- 0.231). Type of series: organism-based. To be noted: in vivo, 672 h, time 28 day.
The nature of series [2]: Elimination rate constant in Beagle dog at 10 mg/kg, po up to 24 hrs. It counts as ADME, organism-based, Canis lupus familiaris. To be noted: in vivo. In outline:
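Single oral dose at 10 mg/kg given to male Wistar rats and to Beagle dogs; bioavailability also determined in both species.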

Series [3] can be described thus: Toxicity in male Wistar rat assessed as ratio of brain to body weight at 100 mg/kg, po after 28 days (reference value: 0.766 +/- 0.038). Type of series: organism-based. To be noted: in vivo, 672 h, time 28 day.
Series [4] in a line: Toxicity in female Wistar rat assessed as ratio of adrenals to body weight at 200 mg/kg, po after 28 days (reference value: 0.045 +/- 0.007). It counts as organism-based. To be noted: in vivo, 672 h, time 28 day.
Series [5] in a line: Toxicity in male Wistar rat assessed as ratio of liver to body weight at 100 mg/kg, po after 28 days (reference value: 3.142 +/- 0.231). It counts as organism-based. To be noted: in vivo, 672 h, time 28 day.
The nature of series [6]: Toxicity in male Wistar rat assessed as ratio of adrenals to body weight at 400 mg/kg, po after 28 days (reference value: 0.020 +/- 0.003). It counts as organism-based. To be noted: in vivo, 672 h, time 28 day.
Series [7] in a line: Toxicity in male Wistar rat assessed as ratio of epididymides to body weight at 100 mg/kg, po after 28 days (reference value: 0.361 +/- 0.028). To be noted: in vivo, 672 h, time 28 day. It counts as organism-based.
Series [8] is described as follows: Toxicity in female Wistar rat assessed as neurobehavioral changes at 400 mg/kg, po after 28 days. To be noted: in vivo, 672 h, time 28 day. Type of series: organism-based. The gist of the method: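 Repeated-dose oral toxicity by gavage in Wistar rats, 10 males and 10 females per group, given 100, 200 or 400 mg/kg once daily for 28 days. Endpoints were clinical signs, mortality, neurobehaviour, food intake, ophthalmic examination and body weight. Animals were sacrificed on day 29 for blood biochemistry, organ-to-body weight ratios and histopathology.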

Consider `Cc1c(Oc2cccc(/C=C3\SC(=O)NC3=O)c2)ncnc1OC1CCN(C(=O)OC(C)(C)C)CC1`, for which the Ratio in series [1] was 3.22; in series [3], 0.83; in series [4], 0.044; in series [5] it was 3.237; in series [6] it was 0.023; in series [7] it was 0.371. The same compound had a k el at 24 h in series [2] of 1.11e-05 s⁻¹. For the same compound, in series [8], the Activity entry is on record as “Non-Toxic”.
